Results: ChEMBL document CHEMBL4834399, “Pharmacokinetics of Eleven Kratom Alkaloids Following an Oral Dose of Either Traditional or Commercial Kratom Products in Rats” (J Nat Prod, 2021)

How the values were obtained:
[1] = Drug uptake in Sprague-Dawley rat plasma at 0.79 mg/kg, po administered as LKT formulation measured within 1 hrs by UPLC-MS/MS analysis; format: ADME, organism-based
In short: (§1)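 Jugular-cannulated male SD rats (225 ± 25 g, n = 4) were fasted 12–16 h and given one oral gavage of LKT (366 mg/kg) or OPMS liquid (0.8 mL/kg) in water at 4 mL/kg, with dosing normalized to MTG human equivalent dose. Plasma was sampled from predose to 24 h and measured by UPLC–MS/MS (LLOQ 1 ng/mL). Cmax and Tmax were read from the observed data; Cmax/dose was also reported. Mean ± SEM.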

[2] = Cmax in Sprague-Dawley rat plasma at 1.23 mg/kg, po administered as OPMS liquid formulation measured for 24 hrs by UPLC-MS/MS analysis; format: ADME, organism-based; set-up: route oral, time 24 hrs, dose 1.23 mg/kg; in short: as §1
[3] = Cmax in Sprague-Dawley rat plasma at 0.79 mg/kg, po administered as LKT formulation measured for 24 hrs by UPLC-MS/MS analysis; format: ADME, organism-based; set-up: route oral, time 24 hrs, dose 0.79 mg/kg; in short: as §1
[4] = Tmax in Sprague-Dawley rat plasma at 1.23 mg/kg, po administered as OPMS liquid formulation measured for 24 hrs by UPLC-MS/MS analysis; format: ADME, organism-based; in short: as §1
[5] = Tmax in Sprague-Dawley rat plasma at 0.79 mg/kg, po administered as LKT formulation measured for 24 hrs by UPLC-MS/MS analysis; format: ADME, organism-based; in short: as §1
[6] = Drug uptake in Sprague-Dawley rat plasma at 1.23 mg/kg, po administered as OPMS liquid formulation measured within 1 hrs by UPLC-MS/MS analysis; format: ADME, organism-based; in short: as §1
[7] = Stability of the compound in water-methanol mixture (1:1) assessed as drug recovery; format: physicochemical; conditions: buffer
[8] = Stability of the compound in rat plasma assessed as drug recovery; format: ADME, cell-free
[9] = Tmax in Sprague-Dawley rat plasma at <0.1 mg/kg, po administered as LKT formulation measured for 24 hrs by UPLC-MS/MS analysis; format: ADME, organism-based; in short: as §1
[10] = AUC(0 to 24 hrs) in Sprague-Dawley rat plasma at <0.1 mg/kg, po administered as LKT formulation measured for 24 hrs by UPLC-MS/MS analysis; format: ADME, organism-based; set-up: route oral, time 24 hrs, dose <0.1
[11] = AUC(0 to 24 hrs) in Sprague-Dawley rat plasma at <0.1 mg/kg, po administered as OPMS liquid formulation measured for 24 hrs by UPLC-MS/MS analysis; format: ADME, organism-based; set-up: route oral, time 24 hrs, dose <0.1
[12] = Cmax in Sprague-Dawley rat plasma at <0.1 mg/kg, po administered as LKT formulation measured for 24 hrs by UPLC-MS/MS analysis; format: ADME, organism-based; set-up: route oral, time 24 hrs, dose <0.1; in short: as §1
[13] = Tmax in Sprague-Dawley rat plasma at <0.1 mg/kg, po administered as OPMS liquid formulation measured for 24 hrs by UPLC-MS/MS analysis; format: ADME, organism-based; in short: as §1
[14] = Cmax in Sprague-Dawley rat plasma at <0.1 mg/kg, po administered as OPMS liquid formulation measured for 24 hrs by UPLC-MS/MS analysis; format: ADME, organism-based; set-up: route oral, time 24 hrs, dose <0.1; in short: as §1
[15] = Dose normalized AUC(0 to 24 hrs) in Sprague-Dawley rat plasma at […], po administered as OPMS liquid formulation measured for 24 hrs by UPLC-MS/MS analysis; format: ADME, organism-based; conditions: in vivo, dose 0.18 mg/kg
[16] = Dose normalized AUC(0 to 24 hrs) in Sprague-Dawley rat plasma at 0.13 mg/kg, po administered as LKT formulation measured for 24 hrs by UPLC-MS/MS analysis; format: ADME, organism-based; conditions: in vivo
[17] = AUC(0 to 24 hrs) in Sprague-Dawley rat plasma at […], po administered as OPMS liquid formulation measured for 24 hrs by UPLC-MS/MS analysis; format: ADME, organism-based; set-up: route oral, dose 0.18 mg/kg, time 24 hrs
[18] = AUC(0 to 24 hrs) in Sprague-Dawley rat plasma at 0.13 mg/kg, po administered as LKT formulation measured for 24 hrs by UPLC-MS/MS analysis; format: ADME, organism-based; set-up: route oral, time 24 hrs, dose 0.13 mg/kg
[19] = Tmax in Sprague-Dawley rat plasma at […], po administered as OPMS liquid formulation measured for 24 hrs by UPLC-MS/MS analysis; format: ADME, organism-based; conditions: dose 0.18 mg/kg
[20] = Dose normalized Cmax in Sprague-Dawley rat plasma at […], po administered as OPMS liquid formulation measured for 24 hrs by UPLC-MS/MS analysis; format: ADME, organism-based; conditions: in vivo, dose 0.18 mg/kg
[21] = Tmax in Sprague-Dawley rat plasma at 0.13 mg/kg, po administered as LKT formulation measured for 24 hrs by UPLC-MS/MS analysis; format: ADME, organism-based; in short: as §1
[22] = Cmax in Sprague-Dawley rat plasma at […], po administered as OPMS liquid formulation measured for 24 hrs by UPLC-MS/MS analysis; format: ADME, organism-based; set-up: route oral, time 24 hrs, dose 0.18 mg/kg
[23] = Dose normalized AUC(0-24 hrs) in po dosed rat plasma; format: ADME, organism-based; conditions: in vivo
[24] = Dose normalized Cmax in po dosed rat plasma; format: ADME, organism-based; conditions: in vivo
[25] = Dose normalized Cmax in Sprague-Dawley rat plasma at 0.13 mg/kg, po administered as LKT formulation measured for 24 hrs by UPLC-MS/MS analysis; format: ADME, organism-based; conditions: in vivo; in short: as §1

Structure (SMILES): CC[C@H]1CN2CCc3c([nH]c4cccc(OC)c34)[C@@H]2C[C@@H]1/C(=C\OC)C(=O)OC
- concentration at 1 h [1]: < 1 ng/mL
- Cmax [2]: 2.9 ng/mL
- Cmax [3]: 2.9 ng/mL
- Tmax [4]: 5 min
- Tmax [5]: 10 min
- concentration at 1 h [6]: < 1 ng/mL
- Drug recovery [7]: > 80%
- Drug recovery [8]: > 90%

Structure (SMILES): CC[C@@H]1CN2CC[C@@]3(O)C(=Nc4cccc(OC)c43)[C@@H]2C[C@@H]1/C(=C\OC)C(=O)OC
- Tmax [9]: 54 min
- AUC(0-t) at 24 h [10]: 17.4 ng·h/mL
- AUC(0-t) at 24 h [11]: 41 ng·h/mL
- Cmax [12]: 4.3 ng/mL
- Tmax [13]: 186 min
- Drug recovery [7]: > 80%
- Cmax [14]: 4 ng/mL
- Drug recovery [8]: > 90%

Structure (SMILES): CC[C@@H]1CN2CCc3c([nH]c4ccccc34)[C@@H]2C[C@@H]1/C(=C\OC)C(=O)OC [CORYNANRHEIDINE]
- AUC/dose [15]: 152.2 kg·ng·h/mL/mg
- AUC/dose [16]: 63.1 kg·ng·h/mL/mg
- AUC(0-t) at 24 h [17]: 30.4 ng·h/mL
- AUC(0-t) at 24 h [18]: 8.2 ng·h/mL
- Tmax at 24 h [19]: 186 min
- Cmax/dose [20]: 15.6 kg·ng/mL/mg
- Tmax [21]: 60 min
- Cmax at 24 h [22]: 3.1 ng/mL
- Drug recovery [7]: > 80%
- AUC/dose [23]: 138.8 kg·ng·h/mL/mg
- Cmax/dose [24]: 10.7 ng/mL
- Cmax/dose [25]: 14 kg·ng/mL/mg
- Drug recovery [8]: > 90%

Structure (SMILES): CC[C@@H]1CN2CC[C@]3(C(=O)Nc4ccccc43)[C@@H]2C[C@@H]1/C(=C\OC)C(=O)OC [CORYNOXINE B]
- Drug recovery [7]: > 80%
- Drug recovery [8]: > 90%

Structure (SMILES): CC[C@@H]1CN2CC[C@@]3(C(=O)Nc4ccccc43)[C@@H]2C[C@@H]1/C(=C\OC)C(=O)OC [CORYNOXINE]
- Drug recovery [7]: > 80%
- Drug recovery [8]: > 90%
